A selection: hits, their analogues and other compounds. The true share with any hit is near 5.9%.
IDH1 R132H inh – blocks human IDH1 R132H reductase activity; O75874; diaphorase/resazurin fluorescence, 60 min; inhibition, % at 10 µM; 0.18% of 70,000 active; AID 624101; in the data active = inhibition above about 34%; inconclusive = no clear call, values can overlap the other calls; inactive = below about 11%
Target sequence (O75874 whole entry R132H): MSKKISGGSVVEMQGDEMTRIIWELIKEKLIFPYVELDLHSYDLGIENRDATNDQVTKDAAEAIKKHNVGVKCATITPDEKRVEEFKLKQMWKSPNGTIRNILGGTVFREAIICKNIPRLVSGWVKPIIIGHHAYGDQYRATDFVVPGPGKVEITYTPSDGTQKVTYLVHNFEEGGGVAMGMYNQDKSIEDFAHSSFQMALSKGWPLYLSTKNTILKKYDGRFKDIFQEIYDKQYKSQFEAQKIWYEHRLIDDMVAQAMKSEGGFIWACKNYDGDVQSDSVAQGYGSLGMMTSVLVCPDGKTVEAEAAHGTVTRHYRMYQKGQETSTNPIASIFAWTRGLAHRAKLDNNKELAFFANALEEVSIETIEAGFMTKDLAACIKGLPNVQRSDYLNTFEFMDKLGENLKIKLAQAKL
T cruzi growth-1 – blocks T. cruzi growth in NIH3T3 culture. T. cruzi beta-gal in NIH3T3, GalScreen luminescence, 90 h. inhibition, % at 8.34 µM. 5.9% of 77,000 active;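 active = mean inhibition above about 93%, with at least 55% of replicates each passing it, limit read from the data, passing the limit was not always enough; inconclusive = only one of those two conditions holds; inactive = neither condition holds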
KDM4C inh – inhibitors of human demethylase GASC-1 KDM4C. 0.15% of 96,000 active. inhibition, % at 12.5 µM. Q9H3R0. GST-KDM4C 2-372, H3K9me3 peptide, LANCE TR-FRET. AID 720574;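 active = mean replicate inhibition above about 25%, with at least 55% of replicates also reaching it, limit read from the data, passing the limit was not always enough; inconclusive = only one of those two conditions met; inactive = neither condition met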
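material = GST-tagged GASC-1 (JMJD2C) catalytic fragment, aa 2-372 | amount = enzyme final amount 10 nM | medium = HEPES buffer, pH 7.5, plus ascorbate | also added = H3K9me3 peptide substrate, Fe(II), 2-oxoglutarate | dosing = single dose | times = 30 min demethylation and 1 h detection at room temperature | detection = LANCE TR-FRET | read-out basis = Fall in 671/618 emission ratio as inhibition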
Pf Dd2 inh – inhibitors of Plasmodium falciparum Dd2 growth; P. falciparum Dd2 growth, SYBR Green, 72 h; active compounds read low; 2.3% of 94,000 active; activity change, % at 10 µM; AID 1159554; in the data active = activity change below about -80%; inconclusive = no clear call, values can overlap the other calls
T cruzi growth-2 – Trypanosoma cruzi proliferation inhibition. inhibition, % at 8.35 µM. 72% of 5,600 active. AID 651739. shares compounds with T cruzi growth-1. T. cruzi beta-gal in NIH3T3, GalScreen luminescence, 90 h;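 active = mean replicate inhibition above about 95% and at least 55% of replicates individually reaching it, limit read from the data; inconclusive = only one of the two criteria is met; inactive = neither criterion is met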
T cruzi growth-3 – Trypanosoma cruzi proliferation inhibition | shares compounds with T cruzi growth-1 | 21% of 5,600 active | inhibition, % at 2.09 µM | T. cruzi beta-gal in NIH3T3, GalScreen luminescence, 90 h;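 active = mean inhibition above about 95%, with at least 55% of replicates also reaching it, limit read from the data; inconclusive = meets just one of the two conditions; inactive = meets neither condition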
3T3 cytotox – NIH/3T3 (mouse) viability loss; shares compounds with T cruzi growth-1; NIH/3T3 viability, CellTiter-Glo ATP luminescence, 90 h; cytotoxicity (signal decrease), % at 8.35 µM; 14% of 5,600 active;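 active = mean signal decrease across replicates above about 35% based on untreated-well scatter, with enough replicates individually passing, limit read from the data; inconclusive = no rule stated though some were filed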
3T3 cytotox 2 – cytotoxicity in mouse NIH/3T3 fibroblasts; AID 651744; shares compounds with T cruzi growth-1; NIH/3T3 viability, CellTiter-Glo ATP luminescence, 90 h; inhibition, % at 24.9 µM; 56% of 5,600 active;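 active = mean loss of cell viability signal at or above a set limit, and enough replicates individually reaching it; inconclusive = meets only the mean limit or only the replicate share; inactive = meets neither condition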
A number is an active result; n = inactive; u = inconclusive; x = no result given.

SMILES | IDH1 R132H inh | T cruzi growth-1 | KDM4C inh | Pf Dd2 inh | others
C[C@@H]1CN([C@@H](C)CO)S(=O)(=O)c2ccc(C3=CCCCC3)cc2O[C@@H]1CN(C)C(=O)c1ccccc1 | x | 108 | n | n | T cruzi growth-2=n;T cruzi growth-3=n;3T3 cytotox=n;3T3 cytotox 2=70
C[C@@H]1CCCCO[C@H](CN(C)S(=O)(=O)c2ccc(Cl)cc2)[C@@H](C)CN([C@@H](C)CO)C(=O)c2cc(NS(=O)(=O)c3ccc(F)cc3)ccc2O1 | x | n | n | n
C[C@@H]1CCCCO[C@@H](CN(C)Cc2ccncc2)[C@H](C)CN([C@H](C)CO)C(=O)c2cc(NS(C)(=O)=O)ccc2O1 | n | 102.4 | n | n | T cruzi growth-2=n;T cruzi growth-3=n;3T3 cytotox=n;3T3 cytotox 2=n
O=C(CSc1nc(O)cc(=O)n1-c1ccccc1)N1CCc2ccccc21 | n | x | x | x
COc1ccc(C)cc1S(=O)(=O)N1CCCC(C(=O)Nc2ccccc2)C1 (configuration not stated) | n | x | x | x
C[C@@H]1CCCCO[C@@H](CN(C)S(=O)(=O)c2ccc(Cl)cc2)[C@H](C)CN([C@H](C)CO)C(=O)c2cc(NC(=O)Nc3ccc4c(c3)OCO4)ccc2O1 | x | 105.6 | n | n | T cruzi growth-2=106.4;T cruzi growth-3=112.5;3T3 cytotox=n;3T3 cytotox 2=n
O=C(N/N=C/c1ccc2ccccc2c1O)c1ccccn1 | n | x | x | x
C[C@H](CO)N1C[C@H](C)[C@@H](CN(C)Cc2ccc(-c3ccccc3)cc2)Oc2ccc(NC(=O)C3CC3)cc2CC1=O | n | 105 | n | n | T cruzi growth-2=106;T cruzi growth-3=n;3T3 cytotox=n;3T3 cytotox 2=105
COc1ccc(NC(=O)N(C)C[C@H]2Oc3cc(-c4ccc(C)cc4)ccc3S(=O)(=O)N([C@H](C)CO)C[C@@H]2C)cc1 | n | 114.3 | n | n | T cruzi growth-2=n;T cruzi growth-3=n;3T3 cytotox=n;3T3 cytotox 2=n
COc1cccc(C#Cc2ccc3c(c2)O[C@H](CN(C)C(C)=O)[C@@H](C)CN([C@H](C)CO)S3(=O)=O)c1 | n | u | n | n | T cruzi growth-2=105;T cruzi growth-3=n;3T3 cytotox=n;3T3 cytotox 2=35
C[C@@H]1CN([C@H](C)CO)C(=O)c2cc(NC(=O)CCC(F)(F)F)ccc2O[C@@H]1CN(C)Cc1ccc(C(=O)Nc2ccccc2N)cc1 | x | n | n | n
Cc1ccc(S(=O)(=O)N[C@@H]2CC[C@@H](CC(=O)N3CCC(Cc4ccccc4)CC3)O[C@@H]2CO)cc1 | n | 111 | n | n | T cruzi growth-2=110;T cruzi growth-3=n;3T3 cytotox=n;3T3 cytotox 2=35
O=C(NO)c1ccc(C(=O)N/N=C/c2cccc(O)c2)cc1 | n | x | x | x
COc1ccc(Cl)cc1NC(=O)Nc1cc(C)nc2ccccc12 | n | x | x | x
C[C@H](CO)N1C[C@H](C)[C@H](CN(C)S(=O)(=O)c2ccc(Cl)cc2)Oc2ccc(NS(=O)(=O)c3ccc(F)cc3)cc2C1=O | n | u | n | n | T cruzi growth-2=98;T cruzi growth-3=n;3T3 cytotox=40;3T3 cytotox 2=u
C[C@@H]1CCCCO[C@@H](CN(C)Cc2ccc(C(=O)Nc3ccccc3N)cc2)[C@@H](C)CN([C@H](C)CO)C(=O)c2cc(NC(=O)c3ccccc3)ccc2O1 | n | x | n | -84
Fc1cccc(-c2ccc(C3[C@@H]4CN(Cc5ccccc5F)C[C@H]3N4)cc2)c1 (some centres not stated) | x | x | n | n
O=C(CCN1C(=O)C2C3C=CC(C4CC34)C2C1=O)Nc1ccc(Br)cc1Cl (configuration not stated) | n | x | x | x
COc1ccc2c3c(n(C)c2c1)[C@@H](CO)N(C)CC31CN(C(=O)c2ccc3c(c2)OCO3)C1 | x | x | n | n
COC(=O)c1cc(OC)c(OC)cc1NC(=O)C(C)Oc1ccc(Br)cc1 (configuration not stated) | n | x | x | x
COc1ccc(S(=O)(=O)N(C)C[C@H]2Oc3c(NC(=O)Nc4cccc5ccccc45)cccc3C(=O)N([C@H](C)CO)C[C@H]2C)cc1 | n | 128 | n | -83 | T cruzi growth-2=n;T cruzi growth-3=n;3T3 cytotox=n;3T3 cytotox 2=29
C[C@H]1CCCCO[C@@H](CN(C)S(=O)(=O)c2cccs2)[C@@H](C)CN([C@@H](C)CO)C(=O)c2cc(NC(=O)Nc3ccc(F)cc3)ccc2O1 | n | 99 | n | n | T cruzi growth-2=109;T cruzi growth-3=n;3T3 cytotox=n;3T3 cytotox 2=27
COc1ccc(OC)c(NC(=O)C2=C(C)NC(=O)NC2c2ccc(OC)cc2OC)c1 (configuration not stated) | n | x | x | x
Cc1cc(C)c(C#N)c(SCC(O)CSc2ccc(Cl)cc2)n1 (configuration not stated) | n | x | x | x
